Drawing on ChEMBL document CHEMBL1133100, “Design and synthesis of Cyclopenta[g]quinazoline-based antifolates as inhibitors of thymidylate synthase and potential antitumor agents(,)” (J Med Chem, 2000), this text covers IC50 and Ki for 14 molecules.

The test system of test [1] is L1210. The test can be described thus: Compound was tested for the inhibition of L1210: 1565 cell growth in mouse. The class given is functional, cell-based.
In test [2] the test system is L1210. The test can be described thus: Compound was tested for the inhibition of L1210 cell growth in mouse. In kind it is functional, cell-based.
Test [3] has as its target T1, Thymidylate synthase (Mus musculus, UniProt P07607). Kind of test: Binding affinity against thymidylate synthase from L1210 mouse leukemia cells. In kind it is cell-based. The conditions noted are these: read-out: Ki app. The procedure, abridged:
(§1)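 Enzyme source was partially purified thymidylate synthase from L1210 mouse leukemia cells that overproduce TS through TS gene amplification. Apparent Ki was determined alongside the control CB3717 in each experiment. The test Kiapp/CB3717 Kiapp ratio was multiplied by the mean CB3717 Kiapp across experiments to allow comparison between experiments.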

In test [4] the test system is L1210. Kind of test: Compound was tested for the inhibition of L1210: 1565 cell growth in mouse; value given as 3.6, 2.7. In kind it is functional, cell-based.
Test [5] deals with L1210. Kind of test: Compound was tested for the inhibition of L1210: 1565 cell growth in mouse; value given as 1.2, 1.6. The class given is functional, cell-based.
Test [6] deals with L1210. The test can be described thus: Compound was tested for the inhibition of L1210: 1565 cell growth in mouse; Value given as 1.3,0.84. The class given is functional, cell-based.
In test [7] the test system is L1210. Kind of test: Compound was tested for the inhibition of L1210: 1565 cell growth in mouse; value given as 3.9, 3.0. In kind it is functional, cell-based.
The test system of test [8] is L1210. Kind of test: Compound was tested for the inhibition of L1210 cell growth in mouse; value given as 7.2, 7.2. The class given is functional, cell-based.
For test [9], the system named is L1210. Kind of test: Compound was tested for the inhibition of L1210 cell growth in mouse; Value was given as 2.3,1.8. In kind it is functional, cell-based.
The subject of test [10] is L1210. The test can be described thus: Compound was tested for the inhibition of L1210 cell growth in mouse; value given as 1.7,2.0. In kind it is functional, cell-based.
For test [11], the target named is T1, Thymidylate synthase. The test can be described thus: Compound was tested for the binding affinity against thymidylate synthase from L1210 mouse leukemia cells; value given as 2.4,1.8. Conditions: read-out: Ki app. The class given is cell-based. The method in brief:
as §1

Test [12] deals with L1210. The test can be described thus: Compound was tested for the inhibition of L1210:1565 cell growth in mouse; value given as 3.5,4.1. In kind it is functional, cell-based.
Test [13] has as its target T1, Thymidylate synthase. The test can be described thus: Compound was tested for the binding affinity against thymidylate synthase from L1210 mouse leukemia cells; value given as 0.9, 2.0. In kind it is cell-based. The conditions noted are these: read-out: Ki app. The procedure, abridged:
as §1

Test [14] concerns L1210. Kind of test: Compound was tested for the inhibition of L1210: 1565 cell growth in mouse; value given as 8.2, 7.8. The class given is functional, cell-based.

T1 sequence (P07607 whole entry): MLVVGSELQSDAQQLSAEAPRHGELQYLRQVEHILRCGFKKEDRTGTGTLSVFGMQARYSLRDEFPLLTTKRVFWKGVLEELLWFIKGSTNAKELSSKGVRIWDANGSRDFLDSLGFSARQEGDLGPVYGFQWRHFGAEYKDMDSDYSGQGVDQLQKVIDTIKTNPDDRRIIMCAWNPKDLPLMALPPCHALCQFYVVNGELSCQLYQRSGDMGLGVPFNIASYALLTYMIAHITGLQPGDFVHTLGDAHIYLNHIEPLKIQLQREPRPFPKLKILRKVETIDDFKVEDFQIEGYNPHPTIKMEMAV

For `C#CCN(c1ccc(C(=O)N[C@@H](CCCS(=O)(=O)c2nnc[nH]2)C(=O)O)cc1)C1CCc2cc3nc(C)[nH]c(=O)c3cc21` (some centres not stated), the IC50 is 680 nM in [1] and 490 nM in test [2]. Besides, the Ki in test [3] stood at 0.78 nM.
In the case of `C#CCN(c1ccc(C(=O)N[C@@H](CCC(=O)N[C@H](CCC)c2nnn[nH]2)C(=O)O)cc1)C1CCc2cc3nc(C)[nH]c(=O)c3cc21` (some centres not stated), the IC50 amounted to 440 nM in test [2] and 3600 nM in test [4]. Besides, the Ki in test [3] worked out at 2.6 nM.
With `C#CCN(c1ccc(C(=O)N[C@@H](CCC(=O)N[C@H](C)C(=O)O)C(=O)O)cc1)C1CCc2cc3nc(C)nc(O)c3cc21` (some centres not stated), the IC50 was determined as 1400 nM in [1] and 420 nM in test [2]. In addition, the Ki in test [3] stood at 1.1 nM.
As to `C#CCN(c1ccc(C(=O)N[C@@H](CCC(=O)N[C@H](C)c2nnn[nH]2)C(=O)O)cc1)C1CCc2cc3nc(C)[nH]c(=O)c3cc21` (some centres not stated), the values for the IC50 in test [2] and in [5] were 640 nM and 1600 nM, respectively. Moreover, the Ki in [3] came to 2.2 nM.
Regarding `C#CCN(c1ccc(C(=O)N[C@@H](CCC(=O)N[C@H](CCC(=O)O)C(=O)O)C(=O)O)cc1)C1CCc2cc3nc(C)nc(O)c3cc21` (some centres not stated), the results for the IC50 in [1] and in [2] were 2200 nM and 300 nM, respectively. The Ki in test [3] was 0.42 nM.
Consider `C#CCN(c1ccc(C(=O)N[C@@H](CCc2nnn(CC(=O)O)n2)C(=O)O)cc1)C1CCc2cc3nc(C)nc(O)c3cc21` (some centres not stated), for which the figures for the IC50 in test [6] and in test [2] were 1300 nM and 180 nM, respectively. The Ki in test [3] was found to be 1.7 nM.
Turning to `C#CCN(c1ccc(C(=O)N[C@@H](CCC(=O)N[C@H](CCC(=O)O)c2nnn[nH]2)C(=O)O)cc1)C1CCc2cc3nc(C)[nH]c(=O)c3cc21` (some centres not stated), the concentration for half-maximal inhibition (IC50) in test [1] was 1300 nM; in test [2] it was 1500 nM. In addition, in test [3], the Ki turned out to be 0.2 nM.
For `C#CCN(c1ccc(C(=O)N[C@@H](CCC(=O)N[C@@H](CCc2nnnn2CC(=O)O)C(=O)O)C(=O)O)cc1)C1CCc2cc3nc(C)nc(O)c3cc21` (some centres not stated), the IC50 in test [7] came to 3900 nM; in test [8], 7200 nM. For the same molecule, the Ki in test [3] was 0.26 nM.
For the molecule `C#CCN(c1ccc(C(=O)N[C@@H](CCC(=O)N(C)[C@H](CCC(=O)O)C(=O)O)C(=O)O)cc1)C1CCc2cc3nc(C)nc(O)c3cc21` (some centres not stated), the IC50 in test [1] turned out to be 4400 nM; in test [9], 2300 nM. For the same molecule, in [3], the Ki came out at 0.78 nM.
For the molecule `C#CCN(c1ccc(C(=O)N[C@@H](CCc2nnnn2CC(=O)O)C(=O)O)cc1)C1CCc2cc3nc(C)nc(O)c3cc21` (some centres not stated), the IC50 in test [10] is 2000 nM; in [12] it was 4100 nM. Besides, the Ki in test [11] was 2.4 nM.
In the case of `C#CCN(c1ccc(C(=O)N[C@@H](CCc2nnnn2CCCC(=O)O)C(=O)O)cc1)C1CCc2cc3nc(C)nc(O)c3cc21` (some centres not stated), the IC50 in [1] is 2300 nM; in test [2], 2700 nM. In addition, the Ki in [13] came out at 2 nM.
For `C#CCN(Cc1cc2c(O)nc(C)nc2cc1C)c1ccc(C(=O)N[C@@H](CCC(=O)N[C@H](CCC(=O)O)C(=O)O)C(=O)O)cc1`, the IC50 in test [1] worked out at 14000 nM; in [2], 220 nM. Further, in [3], the Ki was determined as 2 nM.
As for `C#CCN(c1ccc(C(=O)N[C@@H](CCc2nnnn2CC(=O)N[C@H](C)C(=O)O)C(=O)O)cc1)C1CCc2cc3nc(C)nc(O)c3cc21` (some centres not stated), the IC50 in test [1] was found to be 13000 nM; in [2] it was 19000 nM. Also, in [3], the Ki was found to be 2.2 nM.
In the case of `C#CCN(c1ccc(C(=O)N[C@@H](CCC(=O)N[C@H](C)C(=O)NS(=O)(=O)c2ccccc2)C(=O)O)cc1)C1CCc2cc3nc(C)nc(O)c3cc21` (some centres not stated), the IC50 in test [2] came to 1900 nM; in [14] it was 8200 nM. For the same molecule, the Ki in test [3] was 2.4 nM.

Usually IC50 stands for the midpoint of a concentration-inhibition curve. A higher IC50 goes with weaker potency.
